From ChEMBL document CHEMBL1124584, “Effect of triphenylacrylonitrile derivatives on estradiol-receptor binding and on human breast cancer cell growth” (J Med Chem, 1989)

Assays:
[1] = molecular target: T1, Anti-estrogen binding site (AEBS) (Homo sapiens) (UniProt Q15125+Q9UBM7); experiment: Relative binding affinity for antiestrogen binding site (AEBS) of calf uterus cytosol; assay type: tissue-based
Summary of the method: (§1)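 Calf uterus was homogenized in TED buffer (10 mM Tris-HCl, 1.5 mM EDTA, 1 mM DTT, pH 7.4) and spun at 12000 g for 1 h at 0–4 °C. […] Free ligand was removed with dextran-charcoal, and bound ligand was counted by scintillation. RBA was taken from the 50% displacement concentration.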

[2] = molecular target: T1, Anti-estrogen binding site (AEBS) (Homo sapiens); experiment: Relative binding affinity for antiestrogen binding site (AEBS) of calf uterus 2 hr incubation at 0C; assay type: tissue-based; summary of the method: as §1
[3] = test system: BT-20; experiment: Inhibitory activity against proliferation of BT-20 cells in presence of TPE at 10e-5 M concentration.; assay type: functional; conditions: Homo sapiens
Summary of the method: (§2)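 ER-negative BT-20 cells were seeded at 40000/well in phenol-red-free MEM-based medium and exposed to compound (3–10 µM) for 5 or 6 days, with medium renewed every 2 days. DNA content was read in triplicate wells as % of vehicle control. Values are given as the IC30 and as % inhibition at 10^-5 M.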

[4] = test system: BT-20; experiment: Percent of inhibitory activity against proliferation of BT-20 cells in presence of TPE at 10e-5 M concentration.; assay type: functional; conditions: Homo sapiens; summary of the method: as §2
[5] = test system: MCF7; experiment: Effective dose for [3H]- estradiol against proliferation of MCF-7 cells; assay type: functional, cell-based; conditions: Homo sapiens
[6] = test system: MCF7; experiment: Percent of inhibitory activity against proliferation of MCF-7 cells in presence of 10e-6 M concentration of […] (E2).; assay type: functional, Homo sapiens
Summary of the method: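 Cytotoxicity assay: MCF-7 cells were seeded at 20000/well in phenol-red-free medium with 5% DCC-treated FCS and exposed to compound (3–10 µM) plus 1 µM E2 for 6 days. Medium was renewed every 2 days. DNA content was read in triplicate wells as % of 1 µM E2 alone. Values are given as the IC30 and as % inhibition at 10^-5 M.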

[7] = test system: MCF7; experiment: Percent of inhibitory activity versus 0.1 nm […] against proliferation of MCF-7 cells.; assay type: functional, Homo sapiens
Summary of the method: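 Same MCF-7 pre-culture in steroid-depleted phenol-red-free medium, seeded at 10000 cells/well. Cells grew with 0.1 nM E2 plus various compound concentrations, medium renewed every 2 days, for 8 days. DNA was measured in triplicate wells, as % DNA relative to E2 alone. % antagonist = (E2−TPE)/(E2−control)×100, from the IC50 or the response at 10^-6 M.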

[8] = test system: MCF7; experiment: Percent of effective dose for […] against proliferation of MCF-7 cells.; assay type: functional, Homo sapiens
Summary of the method: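 MCF-7 cells were kept 6 days in phenol-red-free MEM-based medium with 5% dextran-charcoal-stripped FCS, then seeded at 10000 cells/well. After 1 day they got test compound (10 pM to 1 µM) without E2, or vehicle (0.2% ethanol); medium was renewed every 2 days. DNA was assayed after 8–10 days in triplicate wells. % agonist = (TPE−control)/(E2−control)×100, from the EC50 or the maximum response.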

[9] = test system: MCF7; experiment: Inhibitory activity against proliferation of MCF-7 cells in presence of 10e-6 M concentration of [3H]- estradiol (E2); assay type: functional; conditions: Homo sapiens
[10] = molecular target: T2, Estrogen receptor (Bos taurus) (UniProt Q9XSB5+P49884); conditions: Uterus; Cytosol
[11] = molecular target: T2, Estrogen receptor (Bos taurus); conditions: Uterus; Cytosol; remark: listed apart in the source
[12] = test system: MCF7; experiment: In vitro inhibition of MCF-7 cell proliferation compared to 0.1 nM [3H]-estradiol.; assay type: functional, cell-based; conditions: Homo sapiens
[13] = molecular target: T2, Estrogen receptor (Bos taurus); experiment: Selectivity for relative binding affinity against estrogen receptor in at 2 hrs and 5 hr in calf uterus cytosol; assay type: protein assay
Summary of the method: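 Calf uterine cytosol (TED buffer, pH 7.4; 180000 g, 1 h) was incubated with 1 nM [3H]E2 and competitor (0.3 nM–10 µM, 1% ethanol), either 2 h at 0 °C or 5 h at 25 °C. Bound ligand was separated with dextran-charcoal and counted by scintillation. RBA came from the concentration giving 50% displacement relative to E2. The value is the ratio of the 25 °C RBA to the 0 °C RBA.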

Row | SMILES | relative binding affinity (RBA) ([1]; Bos taurus) | RBA ([2]; Bos taurus) | IC30 [3] [µM] | inhibition at 10 µM [4] [%] | EC50 [5] [nM] | Inhibition [6] [%] | Inhibition [7] [%] | Agonism [8] [%] | IC30 [9] [µM] | RBA1 [10] | RBA2 [11] | IC50 [12] [µM] | relative binding affinity (RBA) [1] | RBA [2] | Selectivity [13]
1 | CN(C)c1ccc(C(=C(C#N)c2ccccc2)c2ccc(N(C)C)cc2)cc1 | < 0.1 | < 0.1 | 10 | 30 | 12 | 48 | 3 | 85 | 5.7 | 0.12 | 0.04 |  |  |  | 
2 | CCN(CC)CCOc1ccc(C(=C(C#N)c2ccccc2)c2ccc(OCCN(CC)CC)cc2)cc1 | 3.6 | 3.6 | 3.3 | 87 | 0.28 | 94 | 27 | 62 | 3.1 | 0.42 | 0.4 | > 1 |  |  | 
3 | CN(C)Cc1cc(C(=C(C#N)c2ccccc2)c2ccc(O)c(CN(C)C)c2)ccc1O | < 0.1 | < 0.1 |  | 15 | 44 | 36 | 7 | 31 | 8.5 | 0.3 | 0.01 |  |  |  | 
4 | CCC(=C(c1ccc(O)cc1)c1ccc(OCCN(C)C)cc1)c1ccccc1 |  |  | 4.8 | 65 | 0.003 | 81 | 100 | 10 | 4 |  |  | 0.0025 | 40 | 40 | 
5 | CCN(CC)CCOc1ccc(C(C#N)=C(c2ccccc2)c2ccccc2)cc1 | 41 | 41 | 9.7 | 38 | 25 | 53 | 6 | 71 | 4.8 | 0.17 | 0.01 |  |  |  | 
6 | CC/C(=C(/c1ccc(O)cc1)c1ccc(OCCN(C)C)cc1)c1ccccc1 | 20 | 20 | 9.3 | 33 | 0.016 | 74 | 91 | 61 | 5.3 |  |  | 0.022 |  |  | 
7 | CC/C(=C(\c1ccccc1)c1ccc(OCCN(C)C)cc1)c1ccccc1 [TAMOXIFEN] | 100 | 100 | 5.7 | 56 | 0.11 | 49 | 90 | 21 | 6.5 |  |  | 0.219 |  |  | 
8 | CN(C)Cc1cc(/C(=C(\C#N)c2ccccc2)c2ccc(O)cc2)ccc1O |  |  | 10 | 30 | 14 | 30 | 28 | 28 | 10 | 3.9 | 0.21 | > 1 |  |  | 
9 | N#CC(=C(c1ccc(O)cc1)c1ccc(O)cc1)c1ccc(O)cc1 |  |  | 6.8 | 42 | 0.036 | 39 | 31 | 85 | 8 | 41 | 166 | 0.0095 |  |  | 
10 | CCN(CC)CCOc1ccc(/C(=C(\C#N)c2ccccc2)c2ccc(O)cc2)cc1 | 6.9 | 6.9 | 3.5 | 94 | 0.03 | 89 | 100 | 12 | 3.9 | 3.6 | 3.4 | 0.025 |  |  | 
11 | Cc1ccc(/C(=C(/C#N)c2ccc(O)cc2)c2ccc(O)cc2)cc1 |  |  | 6.5 | 45 | 0.105 | 35 | 41 | 69 | 10 | 36 | 78 | 0.032 |  |  | 
12 | CC/C(=C(/c1ccccc1)c1ccc(OCCN(C)C)cc1)c1ccccc1 | 77 | 77 | 6.4 | 52 | 11 | 79 | 1 | 100 | 4.3 |  |  |  |  |  | 
13 | CC(C)Oc1ccc(/C(=C(/C#N)c2ccccc2)c2ccc(O)cc2)cc1 |  |  | 5.1 | 47 | 0.18 | 57 | 98 | 22 | 5.2 | 7.9 | 6.4 | 0.034 |  |  | 
14 | CCN(CC)CCOc1ccc(/C(=C(/C#N)c2ccccc2)c2ccc(O)cc2)cc1 | 27 | 27 | 6.4 | 57 | 0.02 | 77 | 100 | 16 | 4.8 | 126 | 108 | 0.0046 |  |  | 0.85
